Measured values from ChEMBL document CHEMBL3351414, “Novel 9'-substituted-noscapines: synthesis with Suzuki cross-coupling, structure elucidation and biological evaluation” (Eur J Med Chem, 2014).
Calls of active or inactive are those of the source. The rule behind the calls is not given here.

Experiments:
CA46 [1] = assay: Cell cycle arrest in human CA46 cells assessed as reduction in mitotic index by Giemsa staining method relative to control; type: functional; set-up: scale not given: the % may be the effect or the level left
In short: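 CA46 Burkitt lymphoma cells grown in RPMI 1640 with 17% FBS and 2 mM L-glutamine at 37 °C, 5% CO2, treated 16 h. Cells were swollen 10 min in half-strength PBS, fixed in 0.5% acetic acid–1.5% ethanol, then spread from 25% acetic acid/75% ethanol. Slides were Giemsa-stained. Mitotic cells were those with condensed chromosomes and no nuclear membrane, with ≥200 cells counted per condition.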

CA46 [2] = assay: Cell cycle arrest in human CA46 cells assessed as accumulation at G2/M phase at 5 times IC50 by flow cytometry; type: functional
Tubulin [3] = target: T1, Tubulin (Bos taurus, UniProt Q6B856+Q862L2+Q862F3); assay: Inhibition of bovine brain tubulin assessed as extent of assembly preincubated for 15 mins by turbidimetry
In short: (§1)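 Bovine brain tubulin at 10 µM (1.0 mg/mL) in 0.8 M monosodium glutamate pH 6.6 with 4% DMSO and varying compound was preincubated 15 min at 30 °C, then chilled. GTP was added to 0.4 mM final and the temperature jumped from 0 to 30 °C. Turbidity was followed at 350 nm, scoring either maximum rate or extent of assembly at 20 min.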

Jurkat [4] = assay: Cell cycle arrest in human Jurkat cells assessed as accumulation at G2/M phase at 10 to 25 uM after 24 hrs by flow cytometry; type: functional, cell-based
In short: (§2)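 5×10^5 HeLa or Jurkat cells exposed to graded compound concentrations for 24 h. Cells were fixed in ice-cold 70% ethanol, lysed with RNase A/0.1% Triton X-100 buffer and stained with propidium iodide. DNA content was read by flow cytometry. Phase percentages are mean ± SEM of three independent experiments.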

IGROV-1 = assay: Antiproliferative activity against human IGROV1 cells assessed as reduction in cell viability after 72 hrs by MTT assay; type: functional, cell-based; details: IGROV-1, 72 h
In short: (§3)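 Cells kept in RPMI-1640 (Jurkat, SEM, RS4;11) or DMEM (A549, HeLa, IGROV-1, HT-29) with 10% FBS plus penicillin/streptomycin. 8×10^3 cells per well were left 18 h at 37 °C in 5% CO2. Medium was then replaced with fresh medium holding graded compound concentrations from 10 mM DMSO stocks. Cells were incubated 72 h and viability read by MTT. IC50 is the mean ± SEM from dose–response curves of at least three independent experiments.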

CCRF-CEM = assay: Antiproliferative activity against human CEM cells assessed as reduction in cell viability after 72 hrs by MTT assay; type: functional, cell-based
HT-29 = assay: Antiproliferative activity against human HT-29 cells assessed as reduction in cell viability after 72 hrs by MTT assay; type: functional, cell-based; details: HT-29, 72 h; in short: as §3
A549 = assay: Antiproliferative activity against human A549 cells assessed as reduction in cell viability after 72 hrs by MTT assay; type: functional, cell-based; details: A549, 72 h; in short: as §3
HeLa [5] = assay: Disruption of microtubule network in human HeLa cells assessed as induction of spherical morphology at 25 uM after 24 hrs by immunofluorescence microscopy; type: cell-based
In short: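 HeLa cells exposed 24 h at 25 µM, fixed in cold 4% formaldehyde for 15 min, and stained with anti-β-tubulin plus Alexa-conjugated secondary antibody, with DAPI counterstain. Cells were imaged by confocal microscopy.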

HeLa [6] = assay: Antiproliferative activity against human HeLa cells assessed as reduction in cell viability after 72 hrs by MTT assay; type: functional, cell-based; in short: as §3
Tubulin (Bos taurus) = Tubulin (Bos taurus) (UniProt Q6B856+Q862L2+Q862F3); assay: Displacement of [3H]colchicine from bovine brain tubulin at 500 uM after 10 mins by liquid scintillation counting
PBL [7] = assay: Cytotoxicity against resting human PBLs assessed as reduction in cell growth; type: cell-based
In short: (§4)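 Peripheral blood lymphocytes from healthy donors, tested either resting (no PHA) or PHA-stimulated. Value is the concentration reducing cell growth by 50%, mean ± SEM of three separate experiments.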

CA46 [8] = assay: Antiproliferative activity against human CA46 cells assessed as reduction in cell viability after 72 hrs by MTT assay; type: functional, cell-based; details: CA46, 72 h
HeLa [9] = assay: Effect on cell morphology in human HeLa cells at 25 uM after 24 hrs using phalloidin staining by confocal microscopy; type: functional, cell-based
In short: (§5)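 After 24 h at 25 µM, HeLa cells were stained with anti-PCM1 and Alexa-conjugated secondary antibody, with phalloidin-tetramethylrhodamine B for actin and DAPI for nuclei. Cells were imaged by confocal microscopy at 60×.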

HeLa [10] = assay: Effect on PCM1 protein in human HeLa cells assessed as accumulation of pericentriolar material at 25 uM after 24 hrs by immunofluorescence microscopy; type: functional, cell-based; in short: as §5
HeLa [11] = assay: Effect on cell morphology in human HeLa cells assessed as disorganization of actin filament at 25 uM after 24 hrs by confocal microscopy relative to control; type: functional, cell-based; in short: as §5
Tubulin [12] = target: T1, Tubulin; assay: Inhibition of bovine brain tubulin assessed as rate of assembly preincubated for 15 mins by turbidimetry; in short: as §1
Jurkat [13] = assay: Cell cycle arrest in human Jurkat cells assessed as accumulation at G2/M phase after 24 hrs by flow cytometry; type: functional, cell-based; in short: as §2
PBL [14] = assay: Cytotoxicity against PHA-stimulated human PBLs assessed as reduction in cell growth; type: cell-based; in short: as §4
HeLa [15] = assay: Cell cycle arrest in human HeLa cells assessed as accumulation at G2/M phase after 24 hrs by flow cytometry; type: functional, cell-based; in short: as §2
[16] = Antiproliferative activity against human RS4:11 cells assessed as reduction in cell viability after 72 hrs by MTT assay; type: functional, cell-based; details: RS4-11, 72 h; in short: as §3
HeLa [17] = assay: Cell cycle arrest in human HeLa cells assessed as accumulation at G2/M phase at 25 uM after 24 hrs by flow cytometry; type: functional; in short: as §2
[18] = Antiproliferative activity against human SEM cells assessed as reduction in cell viability after 72 hrs by MTT assay; type: functional, cell-based; in short: as §3
LoVo = assay: Antiproliferative activity against human LoVo cells assessed as reduction in cell viability after 72 hrs by MTT assay; type: functional, cell-based
HeLa [19] = assay: Cell cycle arrest in human HeLa cells assessed as accumulation at G2/M phase at 10 to 25 uM after 24 hrs by flow cytometry; type: functional, cell-based; in short: as §2

SMILES: COc1ccc(/C=C\c2cc(OC)c(OC)c(OC)c2)cc1O [COMBRETASTATIN A4]
- Activity (CA46 [1]): 46%
- Activity (CA46 [2]): >80%

SMILES: COc1cccc(-c2c3c(c(OC)c4c2OCO4)[C@H]([C@H]2OC(=O)c4c2ccc(OC)c4OC)N(C)CC3)c1
- IC50 (Tubulin [3]): > 400 µM
- Activity (Jurkat [4]): Active
- IC50 (IGROV-1): 57.2 µM
- IC50 (CCRF-CEM): 22.3 µM
- IC50 (HT-29): 36.1 µM
- IC50 (A549): > 100 µM
- Activity (HeLa [5]): 70%
- IC50 (HeLa [6]): 8.9 µM
- Activity (CA46 [1]): 28%
- inhibition (Tubulin (Bos taurus)): 38%
- IC50 (PBL [7]): > 200 µM
- IC50 (CA46 [8]): 20 µM
- Activity (HeLa [9]): Active
- Activity (HeLa [10]): Active
- Activity (HeLa [11]): Active
- Activity (CA46 [2]): >80%
- IC50 (Tubulin [12]): 170 µM
- Activity (Jurkat [13]): Dose-dependent effect
- IC50 (PBL [14]): > 200 µM
- Activity (HeLa [15]): Dose-dependent effect
- IC50 [16]: 7.1 µM
- Activity (HeLa [17]): >80%
- IC50 [18]: 13 µM
- IC50 (LoVo): 29.4 µM
- Activity (HeLa [19]): Active

SMILES: COc1ccc2c(c1OC)C(=O)O[C@@H]2[C@H]1c2c(cc3c(c2OC)OCO3)CCN1C [NOSCAPINE]
- IC50 (Tubulin [3]): > 400 µM
- inhibition (Tubulin (Bos taurus)): 44%
- IC50 (Tubulin [12]): 170 µM

SMILES: COC(=O)Nc1nc2cc(C(=O)c3cccs3)ccc2[nH]1
- Activity (HeLa [10]): Active
